Screens: PubChem, Broad Institute
This is a sample that favours compounds with a hit; in the whole collection about 2.1% have one here.
INS-1E GSIS act: primary screen for activators of insulin secretion dependent on glucose, INS-1E cells, GLuc reporter luminescence; 370,000 compounds, 0.61% hits; activation, % at 16.6 µM; INS-1E GLuc reporter insulin secretion, 2-3 h;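 active = lowest replicate activation of at least 40%, so every replicate reaches that level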
XiGFP reactiv: reactivates the inactive X chromosome in mouse fibroblasts. XiGFP mouse fibroblasts, % GFP-positive cells imaging, 3 d; cells co-treated with 5-aza-dC sensitizer; scaled so ellipticine positive control = 100%. activation, % at 7.58 µM. 360,000 compounds, 0.055% hits;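 active = mean normalized replicate activation at least 10% and every replicate at or above 10%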
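System: 68-5-11 XiGFP fibroblast line | Buffer or medium: DMEM containing 5-aza-dC | Compound: Single point | Times: Compounds 3 days, fix/stain 15 min at room temperature | Benchmarks: Positive control ellipticine, 6 µM final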
PGC1a acetyl inh: PGC1a acetylation modulation, inhibitor mode; U2OS PGC1a acetylation, AlphaScreen anti-acetyl-lysine; with virally co-expressed GCN5 acetyltransferase; inhibition, % at 15.6 µM; 350,000 compounds, 0.17% hits; AID 651687;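 active = every replicate shows inhibition of at least 40%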
PAX8 reporter: inhibitors of PAX8 transcriptional activity in RMG-I cells | RMG-I TPO-luciferase reporter, SteadyGlo, 24 h | inhibition, % at 12.6 µM | 360,000 compounds, 1.2% hits;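 active = mean replicate inhibition at least 60% with every replicate also reaching 60%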;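 also: luciferase light reporting Pax8 driven TPO promoter activity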
EWS-Fli block: inhibitors of EWS/Fli oncoprotein transcriptional activity | A673 NR0B1-luciferase reporter, viability-normalised | inhibition, % at 12.6 µM | 350,000 compounds, 0.67% hits;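 active = mean inhibition of at least 50% after viability correction, with every replicate also passing that limit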;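 also: firefly luciferase signal divided by Alamar Blue viability fluorescence both relative to DMSO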
AF4-AF9 inh: blocks AF4 peptide binding to human AF9; inhibition, % at 10 µM; 350,000 compounds, 0.47% hits; AlphaScreen, biotin-AF4 peptide binding to FLAG-AF9; AID 651704;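 active = every replicate reaching a set inhibition limit, whatever the replicate mean, cut at about 25% in these data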
Target sequence (P42568 whole entry, looked up): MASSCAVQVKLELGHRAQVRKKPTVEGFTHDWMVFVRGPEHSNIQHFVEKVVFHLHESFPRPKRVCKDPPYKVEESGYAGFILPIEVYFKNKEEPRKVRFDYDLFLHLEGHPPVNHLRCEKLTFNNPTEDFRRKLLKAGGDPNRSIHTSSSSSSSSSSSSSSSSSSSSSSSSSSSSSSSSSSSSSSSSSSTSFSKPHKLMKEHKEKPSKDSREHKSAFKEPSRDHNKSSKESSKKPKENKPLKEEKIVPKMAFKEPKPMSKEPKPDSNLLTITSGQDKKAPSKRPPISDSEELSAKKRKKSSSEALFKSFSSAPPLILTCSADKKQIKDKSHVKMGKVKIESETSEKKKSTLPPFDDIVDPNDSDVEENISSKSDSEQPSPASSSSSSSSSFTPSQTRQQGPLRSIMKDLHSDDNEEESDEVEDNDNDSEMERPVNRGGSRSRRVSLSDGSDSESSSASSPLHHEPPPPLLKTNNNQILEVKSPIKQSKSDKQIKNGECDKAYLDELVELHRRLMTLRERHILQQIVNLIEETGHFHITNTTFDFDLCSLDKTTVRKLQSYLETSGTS
DNA binder FP: binds DNA displacing acridine orange; shares compounds with EWS-Fli block; salmon sperm DNA acridine orange fluorescence polarization; AC35, µM (highest dose often 68 µM); 640 compounds, 2% hits; AID 720586;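 active = fitted curve reaches a 35% signal fall AC35 below twice the sample's top valid tested dose, actives reach about 48 µM in these data; inactive = the rest, including activity in the rising direction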;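 also: lower polarization ratio signals compound binding to DNA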
A number is an active result.

Results for COc1cc(/C=N\NS(=O)(=O)c2ccccc2)cc(OC)c1OC ?
INS-1E GSIS act: inactive; XiGFP reactiv: inactive; PGC1a acetyl inh: inactive; PAX8 reporter: inactive; EWS-Fli block: inactive; AF4-AF9 inh: inactive

What do the screens show for `C[C@@H]1CN([C@H](C)CO)S(=O)(=O)c2ccc(C#CC3CC3)cc2O[C@@H]1CN(C)Cc1ccccc1F`?
INS-1E GSIS act: inactive; XiGFP reactiv: inactive; PGC1a acetyl inh: inactive; EWS-Fli block: 61.5; AF4-AF9 inh: inactive; DNA binder FP: inactive

Results for CCS(=O)(=O)N1CC2(CN(Cc3ccccc3OC)[C@@H](CO)c3c2c2ccc(OC)cc2n3C)C1 ?
INS-1E GSIS act: inactive; XiGFP reactiv: inactive

What do the screens show for `COc1ccc(/C=C2/SC(=S)N(CCCC(=O)Nc3ccccc3C(=O)O)C2=O)cc1`?
INS-1E GSIS act: inactive; XiGFP reactiv: inactive; PAX8 reporter: inactive; EWS-Fli block: 63.9; AF4-AF9 inh: inactive; DNA binder FP: inactive

How did CCc1ccc(N2C=C(C(=O)OC)C(c3ccc(OC)cc3)C(C#N)=C2N)cc1 (centres undefined) do in these assays?
INS-1E GSIS act: inactive; XiGFP reactiv: inactive; PAX8 reporter: inactive; EWS-Fli block: 54; DNA binder FP: inactive

What do the screens show for `CCC1=Nc2cc(C(=O)NCC3CCCO3)ccc2Sc2ccc(Br)cc21` (centres undefined)?
INS-1E GSIS act: inactive; XiGFP reactiv: inactive; PGC1a acetyl inh: inactive; PAX8 reporter: inactive; EWS-Fli block: 55; AF4-AF9 inh: inactive; DNA binder FP: inactive

Results for Cc1cc(-c2nc3cc(F)ccc3s2)ccc1N ?
XiGFP reactiv: inactive; PAX8 reporter: inactive; EWS-Fli block: 73.8; AF4-AF9 inh: inactive; DNA binder FP: inactive

How did Cc1cc(C(=O)Nc2ccc3c(c2)C(=O)N(C)[C@@H]2CC[C@H](CC(=O)N[C@H](C)c4ccccc4)O[C@H]2CO3)no1 do in these assays?
INS-1E GSIS act: inactive; XiGFP reactiv: inactive; PGC1a acetyl inh: inactive; PAX8 reporter: inactive; EWS-Fli block: 58.1; AF4-AF9 inh: inactive; DNA binder FP: inactive

How did COc1ccc2c3c(n(C)c2c1)[C@H](CO)N(C(=O)CC1CC1)CC31CCN(Cc2ccncc2)CC1 do in these assays?
INS-1E GSIS act: inactive; XiGFP reactiv: inactive; PGC1a acetyl inh: inactive; PAX8 reporter: inactive; EWS-Fli block: inactive; AF4-AF9 inh: inactive

Results for C[C@H](CO)N1C[C@H](C)[C@H](CN(C)Cc2ccncc2)Oc2c(NS(=O)(=O)c3ccc(Cl)cc3)cccc2C1=O ?
INS-1E GSIS act: inactive; XiGFP reactiv: inactive; PGC1a acetyl inh: inactive; PAX8 reporter: inactive; EWS-Fli block: inactive; AF4-AF9 inh: inactive

Results for COc1ccc([Si](C)(C)[C@H]2[C@H](CCO)O[C@@]3(C(=O)N(c4ccccc4)c4ccccc43)[C@@H]2C)cc1 ?
PGC1a acetyl inh: inactive; PAX8 reporter: 102.7; EWS-Fli block: 57.9; AF4-AF9 inh: inactive; DNA binder FP: inactive

How did CC1=CC(=C2C(=O)c3ccccc3C2=O)C=C(C)N1C do in these assays?
INS-1E GSIS act: inactive

How did O=C(NCC1OCCc2ccccc21)c1ccc(NC(=O)c2ccccc2Cl)cc1 (centres undefined) do in these assays?
INS-1E GSIS act: inactive

How did O=C(NC1CCCC1)C(c1ccccc1)n1c(CSCCOc2ccccc2)nc2ccccc21 (centres undefined) do in these assays?
INS-1E GSIS act: inactive; XiGFP reactiv: inactive; PAX8 reporter: inactive; EWS-Fli block: 60; AF4-AF9 inh: inactive; DNA binder FP: inactive

How did CCn1cc(C(c2ccccc2)C(C(C)=O)[N+](=O)[O-])c2ccccc21 (centres undefined) do in these assays?
INS-1E GSIS act: inactive; XiGFP reactiv: inactive; PGC1a acetyl inh: inactive; PAX8 reporter: inactive; EWS-Fli block: inactive; AF4-AF9 inh: inactive

How did O=C(C[C@@H]1C[C@H]2c3cc(NS(=O)(=O)c4ccc(F)cc4)ccc3O[C@H]2[C@H](CO)O1)NCc1ccc(-c2ccccc2)cc1 do in these assays?
INS-1E GSIS act: inactive; XiGFP reactiv: inactive; PGC1a acetyl inh: inactive; PAX8 reporter: 88; EWS-Fli block: 56; AF4-AF9 inh: inactive; DNA binder FP: inactive

What do the screens show for `Cc1cccc(OCC(=O)NNC(=O)Cn2c(=O)cnc3ccccc32)c1`?
INS-1E GSIS act: inactive; XiGFP reactiv: inactive; PGC1a acetyl inh: inactive; PAX8 reporter: inactive; EWS-Fli block: inactive; AF4-AF9 inh: inactive

What do the screens show for `C[C@@H]1CN([C@H](C)CO)C(=O)c2cccc(NC(=O)CCCCCC(=O)Nc3ccccc3N)c2O[C@H]1CN(C)C`?
INS-1E GSIS act: inactive; XiGFP reactiv: inactive; PGC1a acetyl inh: inactive; PAX8 reporter: inactive; AF4-AF9 inh: inactive

Results for CO[C@H]1O[C@H](CO)[C@@H](OC(=O)Nc2ccccc2-c2ccccc2)[C@H](OC(=O)Nc2ccccc2-c2ccccc2)[C@@H]1OC(=O)Nc1ccccc1-c1ccccc1 ?
PGC1a acetyl inh: inactive; PAX8 reporter: inactive; EWS-Fli block: inactive; AF4-AF9 inh: inactive

Results for O=C(O)CN1C(=O)/C(=C\c2ccccc2OCc2ccc(Cl)cc2Cl)SC1=S ?
INS-1E GSIS act: inactive; XiGFP reactiv: inactive; PGC1a acetyl inh: inactive; PAX8 reporter: inactive; EWS-Fli block: 59; AF4-AF9 inh: inactive; DNA binder FP: inactive

How did Cc1ccsc1C(=O)OCC(=O)NCCC1=CCCCC1 do in these assays?
INS-1E GSIS act: inactive; XiGFP reactiv: inactive; PAX8 reporter: inactive; EWS-Fli block: 65.0; AF4-AF9 inh: inactive; DNA binder FP: inactive

Results for COCC(=O)Nc1ccc2c(c1)OC[C@@H](C)N(C(=O)C1CCCC1)C[C@H](C)[C@@H](OC)CN(C)C2=O ?
INS-1E GSIS act: inactive; XiGFP reactiv: inactive; PGC1a acetyl inh: inactive; PAX8 reporter: inactive; EWS-Fli block: inactive

How did CC(=O)c1ccc(N(C(=O)Cn2nnc3ccccc32)C(C(=O)NCc2ccccc2)c2ccccn2)cc1 (centres undefined) do in these assays?
INS-1E GSIS act: inactive; XiGFP reactiv: inactive; PGC1a acetyl inh: inactive; PAX8 reporter: inactive; EWS-Fli block: 62.2; AF4-AF9 inh: inactive; DNA binder FP: inactive

Results for Cc1ccc(S(=O)(=O)Nc2ccc3c(c2)C(=O)N([C@@H](C)CO)C[C@@H](C)[C@H](CN(C)Cc2ccc(C(F)(F)F)cc2)OCCCC[C@H](C)O3)cc1 ?
INS-1E GSIS act: inactive; XiGFP reactiv: inactive; PGC1a acetyl inh: inactive; PAX8 reporter: 106; EWS-Fli block: 69; AF4-AF9 inh: inactive; DNA binder FP: inactive
